A short description of data set [1]: Oral bioavailability in cynomolgus monkey at 5 mg/kg. Format: ADME, organism-based, Macaca fascicularis. As to conditions: in vivo.
The subject of data set [2] is Cynomolgus monkey. Description: Inhibition of ovulation in cynomolgus monkey assessed as luteal phase progesterone surge at 3 mg/kg. As to conditions: Macaca fascicularis. Format: functional. The gist of the method:
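Normally cycling cynomolgus monkeys dosed orally, daily at 1, 3 or 10 mg/kg (n=4–6) or vehicle (n=2), in 2% Tween 80/0.5% methylcellulose for 30 days from cycle day 2. Serum sampled three times weekly; progesterone measured by radioimmunoassay to detect a luteal-phase rise as the sign of ovulation.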

For another data set, the system named is Rattus norvegicus. Description: Drug level in Sprague-Dawley rat at 1 mg/kg, iv. As to conditions: in vivo. Format: ADME, organism-based. Also on record: dose 1 mg/kg, route intravenous. The procedure, abridged:
(§1)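 Female Sprague–Dawley rats dosed as 1-in-4 cassette or discrete studies. iv in DMSO/PEG200 20:80; po in aqueous 2% Tween 80/0.5% methyl cellulose. Parameters reported: C0, Cmax, t1/2, plasma clearance, Vss, AUC0-inf and %F.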

Data set [3] is described as follows: Drug level in Sprague-Dawley rat at 0.5 mg/kg, iv. The format is ADME, organism-based. More on the design: dose 0.5 mg/kg, route intravenous. As to conditions: in vivo. The procedure, abridged: as §1
A short description of data set [4]: Half life in cynomolgus monkey at 5 mg/kg, po. Also on record: dose 5 mg/kg, route oral. As to conditions: in vivo. Format: ADME, organism-based, Macaca fascicularis.
Data set [5] has as its target T1, Mineralocorticoid receptor (Homo sapiens) (UniProt P08235).
T1 sequence (whole entry): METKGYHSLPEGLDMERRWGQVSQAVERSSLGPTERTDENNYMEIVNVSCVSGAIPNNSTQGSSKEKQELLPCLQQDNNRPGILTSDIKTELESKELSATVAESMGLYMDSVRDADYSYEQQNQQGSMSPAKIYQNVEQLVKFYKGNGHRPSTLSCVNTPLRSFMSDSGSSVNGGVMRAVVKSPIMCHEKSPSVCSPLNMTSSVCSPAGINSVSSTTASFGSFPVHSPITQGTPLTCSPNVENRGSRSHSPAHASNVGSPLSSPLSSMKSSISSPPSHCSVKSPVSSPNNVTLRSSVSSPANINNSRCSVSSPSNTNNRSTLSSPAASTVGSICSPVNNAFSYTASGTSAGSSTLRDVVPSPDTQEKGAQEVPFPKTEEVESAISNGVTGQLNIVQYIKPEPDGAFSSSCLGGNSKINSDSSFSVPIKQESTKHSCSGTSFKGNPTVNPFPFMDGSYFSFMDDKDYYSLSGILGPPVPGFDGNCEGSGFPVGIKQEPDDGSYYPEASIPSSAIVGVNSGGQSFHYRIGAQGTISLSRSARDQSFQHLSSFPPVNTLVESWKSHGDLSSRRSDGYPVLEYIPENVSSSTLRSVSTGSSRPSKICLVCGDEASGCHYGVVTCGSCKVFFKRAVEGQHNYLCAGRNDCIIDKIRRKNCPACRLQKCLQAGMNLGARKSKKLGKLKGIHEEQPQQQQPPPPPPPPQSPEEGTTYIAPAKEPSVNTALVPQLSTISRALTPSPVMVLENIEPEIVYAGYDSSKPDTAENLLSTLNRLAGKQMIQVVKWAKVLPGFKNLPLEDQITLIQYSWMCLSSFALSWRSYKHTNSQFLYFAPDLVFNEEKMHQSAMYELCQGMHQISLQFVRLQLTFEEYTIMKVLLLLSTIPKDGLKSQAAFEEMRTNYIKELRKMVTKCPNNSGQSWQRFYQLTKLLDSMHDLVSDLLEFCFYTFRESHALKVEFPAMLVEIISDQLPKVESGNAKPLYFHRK
Description: Agonist activity at human MR ligand binding domain receptor expressed in african green monkey COS7 cells by Gal4 hybrid assay. The format is cell-based. As to conditions: COS-7. The procedure, abridged:
(§2)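 Gal4-steroid receptor LBD fusion plasmid plus GAL4_UAS (5 copies, E1b TATA)-luciferase reporter, 50 ng/well each, transfected 16 h into COS-7 cells grown in phenol red-free DMEM with 10% charcoal/dextran-treated FBS. Compound treatment 20 h, then luciferase read-out. Antagonist mode uses 3 nM aldosterone (hMR) or 5 nM 17β-estradiol (hER). Values are the average of at least duplicate determinations.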

The nature of data set [6]: Half life in Sprague-Dawley rat at 0.5 mg/kg, iv. The format is ADME, organism-based. Also on record: dose 0.5 mg/kg, route intravenous. As to conditions: in vivo. The procedure, abridged:
as §1

Data set [7] addresses T2, Estrogen receptor (Homo sapiens) (UniProt P03372).
T2 sequence (whole entry): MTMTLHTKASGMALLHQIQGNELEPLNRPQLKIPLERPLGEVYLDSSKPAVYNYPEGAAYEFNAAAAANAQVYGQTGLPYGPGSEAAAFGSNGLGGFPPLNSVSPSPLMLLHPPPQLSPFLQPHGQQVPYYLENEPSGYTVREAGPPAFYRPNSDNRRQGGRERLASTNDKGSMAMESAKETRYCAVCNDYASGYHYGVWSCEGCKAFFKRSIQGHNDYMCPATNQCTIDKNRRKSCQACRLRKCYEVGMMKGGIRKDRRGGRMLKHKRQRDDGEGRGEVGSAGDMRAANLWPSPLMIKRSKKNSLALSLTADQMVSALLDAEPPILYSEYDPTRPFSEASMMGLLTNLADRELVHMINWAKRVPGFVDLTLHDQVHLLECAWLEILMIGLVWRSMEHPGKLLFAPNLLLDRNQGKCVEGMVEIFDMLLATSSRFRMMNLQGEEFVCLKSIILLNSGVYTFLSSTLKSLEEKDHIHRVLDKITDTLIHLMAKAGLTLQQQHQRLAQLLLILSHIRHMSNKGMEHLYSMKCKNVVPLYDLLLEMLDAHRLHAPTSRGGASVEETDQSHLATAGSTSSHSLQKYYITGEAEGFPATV
Description: Agonist activity at human ER ligand binding domain expressed in african green monkey COS7 cells by Gal4 hybrid assay. Format: cell-based. As to conditions: COS-7. The procedure, abridged: as §2

A short description of data set [8]: Stability in human liver microsome assessed as half life. Format: ADME. As to conditions: liver microsomes. The gist of the method:
(§3)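 Female rat, cynomolgus monkey and human liver microsome stability; half-life (min) reported.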

The nature of data set [9]: Stability in cynomolgus monkey liver microsome assessed as half life. As to conditions: liver microsomes. Format: ADME, Macaca fascicularis. The gist of the method: as §3
In general terms: Liver microsomes are a subcellular fraction often used to study metabolism.

A further data set concerns Rhesus monkey. Description: Effect on ovulation rate of rhesus monkey. Format: functional, organism-based. As to conditions: Macaca mulatta. The gist of the method: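 Adult female rhesus macaques (n=3) with regular cycles dosed 10 mg/(kg·day) po in 2% Tween 80/0.5% methylcellulose with cherry flavoring for 28 days from cycle day 2. Serum estradiol and progesterone measured every 3 days. Necropsy on day 28. Uterine weights are of half the uterus; KI-67 and mitotic indices counted per 1000 cells. Values given as mean ± SE.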

Data set [10] in a line: AUC (0 to infinity) in Sprague-Dawley rat at 0.5 mg/kg, iv. The format is ADME, organism-based. Also on record: time infinity, dose 0.5 mg/kg, route intravenous. As to conditions: plasma.
Data set [11] relates to Cynomolgus monkey. Description: Induction of early menses in cynomolgus monkey at 5 mg/kg, po. Format: organism-based, Macaca fascicularis. More on the design: dose 5 mg/kg, route oral. As to conditions: in vivo.

Calls of active or inactive are those of the source.

As for `Cn1c(C#N)ccc1-c1cc(F)c2c(c1)C(C)(C)C(=O)N2`, the bioavailability in data set [1] worked out at 49%. Moreover, the ED50 with Cynomolgus monkey [2] is 1.6 mg/kg. For the same molecule, the Drug uptake in the data set with Rattus norvegicus turned out to be 528 ng/mL. The molecule further displayed a C0 in data set [3] of 385 ng/mL. Besides, the half-life in [4] was 15.7 h; in data set [6], 9.5 h; in data set [8] it was greater than 0.5 h; in data set [9], 0.317 h. Besides, the outcome (in data set [5]; in data set [7]; in the data set with Rhesus monkey) was inactive. In addition, the AUC(0-inf) in data set [10] worked out at 1980 ng·h/mL. Further, the Activity in the data set with Cynomolgus monkey [11] turned out to be 75%.

What is called bioavailability is dose-corrected exposure relative to a reference, in per cent. In general, ED50 refers to the dose that gives a 50% effect, or the effect in half of the subjects. Usually half-life stands for the time needed for the level to fall by half in the phase considered. In general, AUC(0-inf) refers to total exposure, with the tail of the curve extrapolated.
